The record followed here is ChEMBL document CHEMBL1275329, “Fruitful adrenergic α(2C)-agonism/α(2A)-antagonism combination to prevent and contrast morphine tolerance and dependence” (J Med Chem, 2010).

Active and inactive are the calls of the source. No cut-off for these calls is given here.

In data set [1] the target is T1, Alpha-2A adrenergic receptor (Homo sapiens) (UniProt P08913).
T1 sequence (whole entry): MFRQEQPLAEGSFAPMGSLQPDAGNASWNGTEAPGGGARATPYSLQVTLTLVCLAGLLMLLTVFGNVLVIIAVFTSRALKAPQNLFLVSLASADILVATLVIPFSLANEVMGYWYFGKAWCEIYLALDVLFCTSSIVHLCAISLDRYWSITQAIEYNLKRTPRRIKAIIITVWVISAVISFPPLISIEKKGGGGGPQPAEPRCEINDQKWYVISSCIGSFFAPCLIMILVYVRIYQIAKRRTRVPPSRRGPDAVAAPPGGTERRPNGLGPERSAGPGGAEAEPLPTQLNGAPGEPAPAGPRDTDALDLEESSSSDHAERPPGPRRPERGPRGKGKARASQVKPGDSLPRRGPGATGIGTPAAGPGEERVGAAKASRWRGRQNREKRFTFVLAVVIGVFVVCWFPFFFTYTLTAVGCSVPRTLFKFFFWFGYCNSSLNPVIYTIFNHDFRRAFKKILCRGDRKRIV
The data set is described as follows: Antagonist activity at human alpha2A adrenoceptor expressed in CHO cells assessed as effect on agonist-induced extracellular acidification by microphysiometry. The class given is functional, cell-based. The method in brief: (§1)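 CHO cells stably expressing one human α2-AR subtype were run on the Cytosensor microphysiometer with bicarbonate-free DMEM perfusion. […] Kb = M/(concentration ratio − 1), where the ratio is EC50 with antagonist over EC50 without. Reported as pKb, mean ± SEM of 3–6 experiments.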

Data set [2] deals with T2, Alpha-2B adrenergic receptor (Homo sapiens, UniProt P18089).
T2 sequence (P18089 whole entry): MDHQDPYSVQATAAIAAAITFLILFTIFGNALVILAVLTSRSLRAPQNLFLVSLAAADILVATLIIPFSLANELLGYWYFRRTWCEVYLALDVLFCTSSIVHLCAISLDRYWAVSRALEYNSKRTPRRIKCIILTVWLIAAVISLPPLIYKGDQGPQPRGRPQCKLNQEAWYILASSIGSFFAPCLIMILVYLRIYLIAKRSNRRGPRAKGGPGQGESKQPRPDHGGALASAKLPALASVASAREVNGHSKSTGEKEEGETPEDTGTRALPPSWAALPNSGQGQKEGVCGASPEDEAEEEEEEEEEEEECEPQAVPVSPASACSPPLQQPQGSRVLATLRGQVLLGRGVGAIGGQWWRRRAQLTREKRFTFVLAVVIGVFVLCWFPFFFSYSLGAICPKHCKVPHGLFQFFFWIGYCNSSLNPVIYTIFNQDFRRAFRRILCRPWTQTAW
Briefly: Displacement of [3H]RX821002 from human alpha2B adrenoceptor expressed in CHO cells. The class given is cell-based. The method in brief:
(§2)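 Buffer was Tris-Mg (50 mM Tris-HCl, 0.5 mM MgCl2, pH 7.5), competitor 10^-9 to 10^-4 M, 30 min at room temperature. Bound ligand was filtered and counted. Ki by nonlinear one- or two-site fit, reported as pKi.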
(Displacement assays read how much labelled ligand stays bound in the presence of the test substance.)

Data set [3] has as its target T2, Alpha-2B adrenergic receptor. Briefly: Agonist activity at human alpha2B adrenoceptor expressed in CHO cells assessed as induction of extracellular acidification by microphysiometry.
Data set [4] deals with T3, Alpha-2C adrenergic receptor (Homo sapiens, UniProt P18825).
T3 sequence (P18825 whole entry): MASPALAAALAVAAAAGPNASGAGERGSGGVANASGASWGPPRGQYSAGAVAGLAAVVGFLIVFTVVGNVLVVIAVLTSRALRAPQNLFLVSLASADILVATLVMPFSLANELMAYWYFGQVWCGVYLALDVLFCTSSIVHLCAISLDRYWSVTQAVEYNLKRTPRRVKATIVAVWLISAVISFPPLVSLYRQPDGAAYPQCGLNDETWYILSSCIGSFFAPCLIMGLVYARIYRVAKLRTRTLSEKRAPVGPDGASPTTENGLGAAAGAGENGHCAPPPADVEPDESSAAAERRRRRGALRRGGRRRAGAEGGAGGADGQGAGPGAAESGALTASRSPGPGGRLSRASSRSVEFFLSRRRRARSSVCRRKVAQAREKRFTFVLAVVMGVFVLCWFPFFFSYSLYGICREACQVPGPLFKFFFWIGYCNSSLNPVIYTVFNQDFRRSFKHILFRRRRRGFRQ
Briefly: Displacement of [3H]RX821002 from human Alpha-2C adrenoceptor expressed in CHO cells. The class given is cell-based. The method in brief:
as §2

Data set [5] deals with T3, Alpha-2C adrenergic receptor. Briefly: Agonist activity at human Alpha-2C adrenoceptor expressed in CHO cells assessed as induction of extracellular acidification by microphysiometry. In kind it is functional, cell-based. Put shortly:
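Cytosensor microphysiometry on CHO cells stably expressing one human α2-AR subtype, seeded at 3 × 10⁵ cells/cup and grown 24 h at 37 °C. Cells were perfused with bicarbonate-free DMEM and exposed to agonist for 4 min, with 30 min washes between exposures. The read-out is the change in acidification rate: peak after agonist minus the mean of three prior readings. Mean ± SEM, 3–6 experiments.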

The target in data set [6] is T4, Alpha-2C adrenergic receptor (Homo sapiens) (UniProt P18825).
T4 sequence (whole entry): T3 sequence (P18825 whole entry)
The data set is described as follows: Agonist activity at human Alpha-2C adrenoceptor expressed in CHO cells assessed as induction of extracellular acidification by microphysiometry relative to (-)noradrenaline. In kind it is functional, cell-based. The method in brief:
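Cytosensor microphysiometry on CHO cells stably expressing one human α2-AR subtype, seeded at 3 × 10⁵ cells/cup and grown 24 h at 37 °C. Cells were perfused with bicarbonate-free DMEM and exposed to agonist for 4 min, with 30 min washes between exposures. The read-out is the change in acidification rate: peak after agonist minus the mean of three prior readings. […] Mean ± SEM, 3–6 experiments.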

Data set [7] deals with Mus musculus. Briefly: Enhancement of morphine-induced analgesic effect in CD1 mouse at 0.05 mg/kg, ip administered 15 mins before morphine dosing measured 30 to 240 mins post morphine challenge by radiant heat tail flick test. In kind it is functional, organism-based. More on the design: dose 0.05 mg/kg. The method in brief:
(§3)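 Male CD-1 mice (25–35 g) received test agent 0.05 mg/kg ip or vehicle 15 min before morphine 5 mg/kg sc. Radiant-heat tail-flick to the lower third of the tail; baseline latency (2–3 s) is the mean of two trials. Latencies were read at 30, 60, 90, 120 and 240 min and expressed as %MPE. 7–8 mice per group, mean ± SEM.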

Data set [8] deals with Mus musculus. Briefly: Analgesic effect in CD1 mouse at 0.05 mg/kg, ip by radiant heat tail flick test. The class given is functional, organism-based. The arrangement: dose 0.05 mg/kg. The method in brief: as §3
A general note: Thermal pain tests record how soon the animal reacts.

The subject of data set [9] is Mus musculus. Briefly: Enhancement of morphine-induced analgesic effect in CD1 mouse at 0.05 mg/kg, ip administered 15 mins before morphine dosing measured 30 to 240 mins post morphine challenge in presence of Alpha-2C adrenergic receptor antagonist yohimbine by radiant heat tail flick test. The class given is functional, organism-based. More on the design: dose 0.05 mg/kg. Put shortly: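 Male CD-1 mice got yohimbine 1.250 mg/kg ip 15 min before test agent (0.05 mg/kg ip). Test agent was given 15 min before morphine 5 mg/kg sc. Radiant-heat tail-flick latency was read 30–240 min after morphine and expressed as %MPE.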

The test system of data set [10] is Mus musculus. Briefly: Reduction in morphine tolerance acquisition in CD1 mouse assessed as morphine analgesic effect incidence at 0.05 mg/kg, ip administered as single dose 15 mins before last morphine dosing on test day post morphine challenge by radiant heat tail flick test. In kind it is functional. The arrangement: scale not given: the % may be the effect or the level left. The method in brief:
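Tolerance was induced in male CD-1 mice with morphine 10 mg/kg sc twice daily at 12 h intervals for 5 days. On day 5, test agent 0.05 mg/kg ip was given once, 15 min before the last morphine injection. Tail-flick antinociception was read 30 min after that injection and expressed as %MPE, with day 1 vs day 5 compared.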

In data set [11] the test system is Mus musculus. Briefly: Reduction in morphine dependence expression in CD1 mouse assessed as decrease in expression of naloxone-precipitated withdrawal syndrome at 0.05 mg/kg, ip administered as single dose […] on test day post morphine challenge […]. The arrangement: dose 0.05 mg/kg. In kind it is functional, organism-based.
The test system of data set [12] is Mus musculus. Briefly: Toxicity in CD1 mouse assessed as effect on sleep duration at 0.05 mg/kg, ip by pentobarbital sodium induced sleep time assay. The arrangement: dose 0.05 mg/kg, route intraperitoneal. The settings on record: in vivo. In kind it is organism-based. Put shortly:
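Male CD-1 mice (n = 10 per group) were given test agent 0.05 mg/kg or vehicle, then sodium pentobarbital 50 mg/kg ip 15 min later. Sleep duration, the time from loss to regain of the righting reflex, was recorded in seconds. Mean ± SEM.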

The test system of data set [13] is Mus musculus. The data set is described as follows: Reduction in morphine tolerance acquisition in CD1 mouse assessed as morphine analgesic effect incidence at 0.05 mg/kg, ip bid administered 15 mins before last morphine dosing by radiant heat tail flick test. The class given is functional, organism-based. The arrangement: dose 0.05 mg/kg.
Data set [14] deals with Mus musculus. Briefly: Reduction in morphine dependence expression in CD1 mouse assessed as decrease in expression of naloxone-precipitated withdrawal syndrome at 0.05 mg/kg, ip bid administered 15 mins before last morphine dosing […]. In kind it is functional, organism-based. More on the design: dose 0.05 mg/kg. Put shortly: (§4)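 In male CD-1 mice, morphine 10 mg/kg sc was given twice daily at 12 h intervals for 6 days, with test agent 0.05 mg/kg ip 15 min before each morphine dose. Jumping was counted, and somatic signs were scored as the sum of rearing, forepaw tremor and teeth chatter. Blind observers; mean ± SEM.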

Data set [15] concerns the target T5, Alpha-2B adrenergic receptor (Homo sapiens) (UniProt P18089).
T5 sequence (whole entry): T2 sequence (P18089 whole entry)
The settings on record: CHO.

For data set [16], the system named is Mus musculus. Briefly: Reduction in morphine dependence expression in CD1 mouse assessed as decrease in somatic signs at 0.05 mg/kg, ip bid administered 15 mins before last morphine dosing […]. The settings on record: route intraperitoneal. The class given is functional. The arrangement: scale not given: the % may be the effect or the level left. The method in brief: as §4

In data set [17] the test system is Mus musculus. Briefly: Reduction in morphine dependence expression in CD1 mouse assessed as decrease in frequency of jumping at 0.05 mg/kg, ip bid administered 15 mins before last morphine dosing […]. The class given is functional. The arrangement: scale not given: the % may be the effect or the level left. The settings on record: route intraperitoneal. Put shortly: as §4

Data set [18] has as its target T5, Alpha-2B adrenergic receptor (Homo sapiens). Briefly: Antagonist activity at human alpha2B adrenoceptor expressed in CHO cells assessed as effect on agonist-induced extracellular acidification by microphysiometry. In kind it is functional, cell-based. The method in brief:
as §1

For data set [19], the target named is T4, Alpha-2C adrenergic receptor (Homo sapiens). The data set is described as follows: Antagonist activity at human Alpha-2C adrenoceptor expressed in CHO cells assessed as effect on agonist-induced extracellular acidification by microphysiometry. In kind it is functional, cell-based. The method in brief: as §1

Take `C=CCc1ccccc1O[C@@H](C)C1=NCCN1`: the negative logarithm of the Kb (pKb) in data set [1] came to 7.8. In addition, the inhibitory constant (Ki) in [2] was 398 nM; in data set [4] it was 70.8 nM. For the same molecule, the 50% effective concentration (EC50) in data set [3] was 1000 nM; in data set [5], 25.1 nM. Further, the Intrinsic activity in data set [6] stood at 0.9. For the same molecule, the result with Mus musculus [7], with Mus musculus [11], in the data set on Mus musculus [13] and in the data set on Mus musculus [14] was Active. Moreover, the outcome in the data set with Mus musculus [8] and in the data set on Mus musculus [9] was inactive. Moreover, the Activity was 22% in the data set with Mus musculus [10] (route intraperitoneal) and “Non-toxic” in the data set with Mus musculus [12].
Take `C=CCc1ccccc1O[C@H](C)C1=NCCN1`: the pKb in data set [1] came out at 7.4. Further, the Ki in data set [2] is 562 nM; in data set [4], 178 nM. The EC50 in data set [5] is 186 nM. For the same molecule, in data set [6], the Intrinsic activity came to 0.5. The result in the data set with Mus musculus [7], with Mus musculus [11], in the data set with Mus musculus [13] and in the data set with Mus musculus [14] was Active. Further, the result in the data set with Mus musculus [8], in the data set on Mus musculus [9] and in the data set with Mus musculus [10] was inactive. The Activity result in the data set with Mus musculus [12] was “Non-toxic”. Further, the pEC50 entry in data set [15] is “inactive”.
On to `C=CCc1ccccc1OC(C)C1=NCCN1` (racemic) [ALLYPHENYLINE], for which, in data set [1], the negative logarithm of the Kb (pKb) was determined as 7.4. Besides, in data set [6], the Intrinsic activity was determined as 0.9. The Activity with Mus musculus [10] (route intraperitoneal) was determined as 22%; in the data set on Mus musculus [16], 40%; in the data set with Mus musculus [17], 80%. The outcome with Mus musculus [13] and with Mus musculus [14] was Active. Further, the pEC50 entry in [15] is “inactive”.
As for `CC(Oc1ccccc1)C1=NCCN1` (racemic), the figures for the pKb in data set [1], in [18] and in [19] were 7.01, 6.2 and 6.85, respectively.

What is called pKb is the negative decadic logarithm of the Kb, by convention in mol/L. As a reminder, the Ki is a measure of affinity in units of concentration, obtained from inhibition or displacement. The term EC50 denotes the concentration needed to bring the measured effect to its halfway point.
